B1: tRNA (parent)
chain: GUUCCGUUGGCGUAAUGGUAACGCGUCUCCCUCCUAAGGAGAAGACUGCGGGUUCGAGUCCCGUACGGAACG

Variants of: B1
Experiment: yeast fitness, log relative to wild type (ln ratio); higher = fitter; tRNA-Arg(CCU), competitive growth, 37 C, 1 M NaCl
Method in brief: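 For each genotype, fitness is defined as the natural log of its generation number over the wild type's. The tRNA-Arg(CCU) variant library was on a HIS3 centromeric plasmid in BY4742 with the chromosomal gene removed, and pools were first grown 4 generations in SC-HIS at 30 °C and then ~6.5 generations (~26.5 h) in SC-HIS 1M NaCl at 37 °C. Generations were calculated from OD-scaled log2 output/input frequency, weighted by inverse variance across replicates, using counts from 125 bp paired-end Illumina sequencing.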

With U2G G6A C27U C66U A69G A70G C71U as the variant, how does the “yeast fitness (ln)” value read?
The value was -0.272.

Which “yeast fitness (ln)” value does the source give for G1A U2G G6U A43C C46U here?
Its value is -0.117.

Which “yeast fitness (ln)” value does the source give for G6A C27U A43C C46U C66A A70U C71U here?
The value was -0.346.

With U2G C27U C66U A69G A70U as the variant, how does the “yeast fitness (ln)” value read?
Its value is -0.212.

Which “yeast fitness (ln)” value does the source give for G1A G6A C27U A43C C46U A70G here?
Its value is -0.285.

Which “yeast fitness (ln)” value does the source give for U2G C46U A69G A70U here?
Its value is 0.00211.

With G1A U2C G6U C27U A43C C46U C66A A69G A70G C71U as the variant, how does the “yeast fitness (ln)” value read?
Its value is -0.0612.

For G1A U2C C27U C46U C66A C71U, which “yeast fitness (ln)” value is on record?
The value was -0.12.

For U2G G6A C66A A69G A70U C71U, which “yeast fitness (ln)” value is on record?
The value was -0.31.

Which “yeast fitness (ln)” value does the source give for U2G G6A C27U C46U C66A A70G C71U here?
The value was -0.221.

Which “yeast fitness (ln)” value does the source give for G1A G6A A43C A69G A70G C71U here?
Its value is -0.248.

Which “yeast fitness (ln)” value does the source give for U2G C27U C46U A70G here?
Its value is -0.0813.

With U2G G6A A43C C46U C66U A70U as the variant, how does the “yeast fitness (ln)” value read?
Its value is -0.000672.

Which “yeast fitness (ln)” value does the source give for U2G G6A C46U here?
The value was -0.0244.

For G1A U2G G6U C46U A69G A70U C71U, which “yeast fitness (ln)” value is on record?
The value was -0.279.

Which “yeast fitness (ln)” value does the source give for G1A C27U A43C C46U C66A A70G here?
Its value is -0.248.

For U2C G6U A43C C66U A69G A70G C71U, which “yeast fitness (ln)” value is on record?
The value was -0.352.

With U2C A69G as the variant, how does the “yeast fitness (ln)” value read?
The value was -0.0379.

For G1A U2G G6U C46U A69G A70G, which “yeast fitness (ln)” value is on record?
Its value is -0.247.

With G1A G6U A43C C66A as the variant, how does the “yeast fitness (ln)” value read?
The value was -0.19.

For U2C G6U C66U A70U, which “yeast fitness (ln)” value is on record?
The value was -0.0735.

For G1A G6A C46U A69G A70G, which “yeast fitness (ln)” value is on record?
The value was -0.123.

Which “yeast fitness (ln)” value does the source give for G6U A43C C46U A69G A70G here?
Its value is -0.232.

Which “yeast fitness (ln)” value does the source give for U2G G6A C27U A43C C46U C66A A69G A70U C71U here?
Its value is -0.65.

Which “yeast fitness (ln)” value does the source give for G6U C27U C46U A69G here?
Its value is -0.15.

Which “yeast fitness (ln)” value does the source give for C27U A43C C66U A70U C71U here?
Its value is -0.326.

For U2C G6U C46U C66A, which “yeast fitness (ln)” value is on record?
Its value is -0.0276.

With G1A C27U A43C C46U C66U A69G A70U C71U as the variant, how does the “yeast fitness (ln)” value read?
Its value is -0.448.

With U2C A43C C46U C66U A69G C71U as the variant, how does the “yeast fitness (ln)” value read?
Its value is -0.25.

For G1A G6A A70U, which “yeast fitness (ln)” value is on record?
Its value is -0.0929.

Which “yeast fitness (ln)” value does the source give for G1A U2G C46U A69G A70G here?
The value was -0.163.

For G6A A43C C46U A69G C71U, which “yeast fitness (ln)” value is on record?
The value was -0.171.

Which “yeast fitness (ln)” value does the source give for U2G A43C A69G here?
Its value is 0.00792.

Which “yeast fitness (ln)” value does the source give for U2G G6A A43C A69G A70U C71U here?
Its value is -0.364.

With U2G G6A A43C C46U C71U as the variant, how does the “yeast fitness (ln)” value read?
The value was -0.151.

For U2G C27U C46U C66A A70G, which “yeast fitness (ln)” value is on record?
Its value is -0.0963.

With G1A G6A C27U C46U C71U as the variant, how does the “yeast fitness (ln)” value read?
The value was -0.253.

Which “yeast fitness (ln)” value does the source give for G6U C46U C66A A70U here?
The value was 0.00243.

For U2G C27U A43C A69G A70U, which “yeast fitness (ln)” value is on record?
Its value is -0.267.

With U2C G6A C27U C46U C66U A69G C71U as the variant, how does the “yeast fitness (ln)” value read?
Its value is -0.271.

With G1A G6A C27U A43C C66U A69G A70G C71U as the variant, how does the “yeast fitness (ln)” value read?
Its value is -0.487.

Which “yeast fitness (ln)” value does the source give for U2G A43C C46U C66U A69G C71U here?
The value was -0.279.

Which “yeast fitness (ln)” value does the source give for U2C G6A C46U A70U here?
The value was -0.0378.

With U2G C27U A43C A70U C71U as the variant, how does the “yeast fitness (ln)” value read?
Its value is -0.235.

Which “yeast fitness (ln)” value does the source give for G1A G6A C27U C66A C71U here?
The value was -0.224.

Which “yeast fitness (ln)” value does the source give for G1A G6A C46U A70G here?
Its value is -0.0807.

With U2C C27U C46U C66A A70G as the variant, how does the “yeast fitness (ln)” value read?
The value was -0.137.

Which “yeast fitness (ln)” value does the source give for G1A U2G G6U C46U C66U A70U here?
The value was -0.184.

Which “yeast fitness (ln)” value does the source give for G1A U2C G6U C46U C66A A70U C71U here?
The value was -0.0961.

Which “yeast fitness (ln)” value does the source give for U2C G6U A43C C66U A69G A70U here?
The value was -0.231.

For U2G G6U C46U C66U A69G A70G C71U, which “yeast fitness (ln)” value is on record?
The value was -0.231.

With U2C G6U C46U A69G A70U C71U as the variant, how does the “yeast fitness (ln)” value read?
Its value is -0.216.

For G1A U2G A43C C46U C66U A70U, which “yeast fitness (ln)” value is on record?
Its value is -0.141.

For U2C C46U A69G A70U, which “yeast fitness (ln)” value is on record?
Its value is -0.0822.

With G6U as the variant, how does the “yeast fitness (ln)” value read?
Its value is -0.0403.

Which “yeast fitness (ln)” value does the source give for U2G G6U A43C C46U C66A A70U here?
Its value is -0.00113.

For G1A G6A C46U C66A A70U C71U, which “yeast fitness (ln)” value is on record?
The value was -0.15.

With G1A C27U A43C C66U A70U as the variant, how does the “yeast fitness (ln)” value read?
The value was -0.201.

Which “yeast fitness (ln)” value does the source give for G1A U2C G6U C27U C46U here?
The value was -0.0885.

Which “yeast fitness (ln)” value does the source give for U2G G6U C27U C46U C66U A69G A70U C71U here?
The value was -0.336.

For G6A C27U A43C C71U, which “yeast fitness (ln)” value is on record?
The value was -0.184.

Which “yeast fitness (ln)” value does the source give for G1A U2G G6U C27U C66U A70U C71U here?
The value was -0.434.

With G1A G6U C46U A70U as the variant, how does the “yeast fitness (ln)” value read?
The value was -0.14.

Which “yeast fitness (ln)” value does the source give for U2G G6A A69G A70U C71U here?
The value was -0.264.

Which “yeast fitness (ln)” value does the source give for A43C C66A A70G C71U here?
Its value is -0.105.

For G1A U2G G6A C27U A43C A70U C71U, which “yeast fitness (ln)” value is on record?
Its value is -0.365.

Which “yeast fitness (ln)” value does the source give for G1A U2C G6U C66A A69G A70G here?
Its value is -0.126.

With G1A U2C G6U C27U C46U C66U A70U C71U as the variant, how does the “yeast fitness (ln)” value read?
Its value is -0.284.

With U2G G6A C27U A43C C46U C71U as the variant, how does the “yeast fitness (ln)” value read?
The value was -0.134.

For U2G G6A C27U C46U C66U A69G C71U, which “yeast fitness (ln)” value is on record?
The value was -0.277.

For G6A C66A A70U C71U, which “yeast fitness (ln)” value is on record?
The value was -0.241.

With G1A U2G G6A C46U C66A A69G A70G C71U as the variant, how does the “yeast fitness (ln)” value read?
The value was -0.354.

For G1A U2C G6U C46U C66U A69G A70U, which “yeast fitness (ln)” value is on record?
The value was -0.156.

With U2C G6U C27U C66A A69G A70G as the variant, how does the “yeast fitness (ln)” value read?
Its value is -0.0927.

For U2C G6A A70U C71U, which “yeast fitness (ln)” value is on record?
The value was -0.0821.

Which “yeast fitness (ln)” value does the source give for G1A U2G C66U A70G here?
The value was -0.161.

For C27U A43C C46U C66U A70G, which “yeast fitness (ln)” value is on record?
Its value is -0.115.

Which “yeast fitness (ln)” value does the source give for G6U C46U A70G C71U here?
Its value is -0.202.

With U2G G6U A43C C46U C66A A70G C71U as the variant, how does the “yeast fitness (ln)” value read?
The value was -0.174.

With U2C G6U A69G A70G C71U as the variant, how does the “yeast fitness (ln)” value read?
Its value is -0.325.

With U2G G6A A43C C46U C66U A69G A70U as the variant, how does the “yeast fitness (ln)” value read?
Its value is -0.0409.

For C27U C66A A70G C71U, which “yeast fitness (ln)” value is on record?
The value was -0.194.

With G1A G6A C27U C66U A69G A70U C71U as the variant, how does the “yeast fitness (ln)” value read?
The value was -0.387.

From the RNAGym collection of RNA variant scans (doi:10.1038/s41586-018-0170-7)
